# Compound activity as filed in PubChem BioAssay.
# Hits are enriched below; roughly 4.5% of the tested compounds scored in any of these assays.
# TAAR1 ag = human TAAR1 agonism; CHO RD-HGA16 TAAR1, Fluo-8 calcium fluorescence; vehicle wells 0%, saturating PEA agonist 100%; activation, % at 3 µM; 360,000 tested, 0.99% active;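 active = activation above the mean activation of all test compounds in the run plus 3 SD, cut at about 38% in these data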
# Target sequence (Q96RJ0 whole entry, looked up): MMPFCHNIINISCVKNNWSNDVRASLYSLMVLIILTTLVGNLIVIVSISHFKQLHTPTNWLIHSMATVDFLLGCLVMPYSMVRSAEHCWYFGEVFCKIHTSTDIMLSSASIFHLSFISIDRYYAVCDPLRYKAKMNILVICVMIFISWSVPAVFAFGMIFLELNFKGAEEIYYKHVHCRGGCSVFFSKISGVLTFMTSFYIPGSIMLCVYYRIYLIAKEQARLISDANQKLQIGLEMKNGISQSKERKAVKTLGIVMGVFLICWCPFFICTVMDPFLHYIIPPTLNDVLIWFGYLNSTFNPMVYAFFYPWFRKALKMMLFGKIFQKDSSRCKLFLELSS
#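 Repeats: no replicates (n 1) | Material: CHO-derived RD-HGA16 cells with stable Gα16 and human TAAR1 | Technique: Kinetic Fluo-8 calcium fluorescence | Schedule: 17-24 h seeding, 75 min 37 °C dye, 30 min RT | Evaluation: % activation from peak over basal fluorescence ratio, DMSO-to-PEA scaled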
# GPR7 antagonist = blocks human GPR7 receptor signaling. P48145. inhibition, % at 4.4 µM. 290,000 tested, 1.1% active. GPR7-expressing cells, fluorescence antagonist assay; in the data active = inhibition above about 16%, passing the limit was not always enough;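 also: cells stimulated with the agonist NPW; 0% = agonist with vehicle and 100% = vehicle without agonist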
# Target sequence (P48145 whole entry, looked up): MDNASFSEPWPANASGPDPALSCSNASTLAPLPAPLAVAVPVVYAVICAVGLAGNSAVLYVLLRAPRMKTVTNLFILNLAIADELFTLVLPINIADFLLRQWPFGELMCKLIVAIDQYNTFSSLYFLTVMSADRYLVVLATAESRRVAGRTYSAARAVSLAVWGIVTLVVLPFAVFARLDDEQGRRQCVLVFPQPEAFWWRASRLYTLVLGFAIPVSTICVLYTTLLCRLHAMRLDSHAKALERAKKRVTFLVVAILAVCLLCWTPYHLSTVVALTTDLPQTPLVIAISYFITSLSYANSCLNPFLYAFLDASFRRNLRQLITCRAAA
# OX1R antag-1 = antagonists of human orexin 1 receptor. O43613. CHO/OX1R cells, Fluo-8 calcium fluorescence, orexin A. inhibition, % at 5 µM. 330,000 tested, 0.43% active. AID 434989;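 active = inhibition above its plate's threshold, mean inhibition of all tested compounds on the plate plus 3 SD, cut at about 37% in these data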;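 also: 0% = orexin A challenge wells and 100% = SB-334867-A antagonist wells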
# TAAR1 antagonist = human TAAR1 antagonism. Q96RJ0. CHO RD-HGA16 TAAR1, Fluo-8 calcium fluorescence, antagonist. inhibition, % at 3 µM. 360,000 tested, 1.5% active. AID 624466;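 active = inhibition above a per-plate cutoff, the mean inhibition of test compounds on that plate plus 3 SD, cut at about 49% in these data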;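 also: 0% = DMSO plus EC80 beta-PEA response and 100% = DMSO alone without agonist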
#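 Test system – hTAAR1-expressing CHO RD-HGA16 cells, Gα16-coupled · Also added – β-PEA at EC80 concentration, post-compound challenge · Compound – 3 µM, single point · Incubation – dye loading 75 min at 37 °C, then 30 min room temperature · Measured by – Fluo-8 intracellular calcium dye fluorescence, real-time kinetic reads · Benchmarks – vehicle and agonist controls · Replicates – singlicate, one well per test compound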
# CHO parental Ca = counter-screen: ATP calcium response change in parental CHO cells | parental CHO-K1, ATP-induced calcium, Fluo-8 fluorescence | inhibition, % at 5.6 µM | 330,000 tested, 0.63% active;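 active = inhibition above that plate's mean sample inhibition plus 3 SD, cut at about 26% in these data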;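 also: 0% = ATP-challenged DMSO wells and 100% = DMSO wells without ATP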
#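 Assay system: parental CHO cells; Read-out basis: percent inhibition of ATP-evoked calcium rise, normalized to controls; Benchmarks: ATP and no-ATP DMSO wells; Compound dosing: single nominal dose of 5.6 µM per compound; Signal: Fluo-8 calcium dye fluorescence; Also added: ATP as calcium-mobilizing challenge; Repeats: singlicate.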
# OX1R antag-2 = blocks the human orexin 1 receptor; AID 485270; 330,000 tested, 1.8% active; OX1R-expressing cells, FRET antagonist read-out; inhibition, % at 6.6 µM; in the data active = inhibition mostly above about 38%, no sharp cut-off; inactive = mostly below about 40%;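 also: 0% = agonist challenge alone and 100% = reference antagonist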
# The depositor's hits bear a star; . = no result shown.
SMILES,TAAR1 ag,GPR7 antagonist,OX1R antag-1,TAAR1 antagonist,CHO parental Ca,OX1R antag-2
COc1ccccc1CNc1nc(NCCOc2ccccc2Cl)c2sccc2n1,3,.,.,34,.,.
C=CCn1c2ccccc2c2nnc(SCCCn3c(=O)[nH]c4ccccc43)nc21,10,-14,.,56*,.,.
COc1ccc(-c2oc3c(c2C(=O)OCCCO)C(OCCO)CCC3)cc1 (stereo not drawn),3,.,.,-34,.,.
COc1ccc(S(=O)(=O)NCc2csc(-c3cccnc3)n2)cc1,1,7,-7,-11,-11,13
Cc1cc(C(F)F)n2nc(C(=O)Nc3sc4c(c3C(N)=O)CCC4)nc2n1,2,-13,-2,-4,-4,57*
CSc1ccc(S(=O)(=O)NCC(=O)OCC(=O)NCC2CCCO2)cc1[N+](=O)[O-] (stereo not drawn),0,.,3,1,-13,56*
C[C@@H]1CN([C@H](C)CO)C(=O)c2c(c3ccccc3n2C)-c2ccccc2CO[C@H]1CN(C)C(=O)Nc1ccccc1,5,.,.,6,.,.
O=S1(=O)c2ccc(Br)cc2OCCC2CCCCN21 (stereo not drawn),1,.,.,-7,.,.
COc1ccc(CCNC(=O)c2cc3c(=O)n4ccccc4nc3n(CCCN3CCOCC3)c2=N)cc1OC,1,-1,8,-5,-18,74*
COC(=O)C1=C(C)NC2=C(C(=O)CC(C)(C)C2)C1c1cn(Cc2ccc(Br)cc2)nc1-c1ccccc1 (stereo not drawn),.,21,13,.,-4,37
O=c1c2cc(NC(=S)NCCN3CCCCCC3)ccc2nc2n1CCCCC2,1,-3,-26,-14,-14,9
Cc1ccc(NC(=O)CS(=O)CC(=O)NC23CC4CC(CC(C4)C2)C3)cc1 (stereo not drawn),-1,-7,-28,0,-14,14
O=C(Nc1nnc(C(F)(F)F)s1)c1ccc(Br)s1,8,5,7,-24,26*,49*
O=C(Nc1cccc(-c2cn3ccccc3n2)c1)c1cccc(Cl)c1,25,-18,82*,21,73*,93*
COc1cccc(C(=O)OCC(=O)N2CCc3ccccc3C2)c1OC,7,.,-14,14,-21,8
Cc1c(NC(=O)c2ccc(C(=O)Nc3c(C)n(C)n(-c4ccccc4)c3=O)cc2)c(=O)n(-c2ccccc2)n1C,0,-19,-24,-18,-5,-2
CC(C)=CCc1c(O)cc2oc3c(CC=C(C)C)c(O)c(O)c(CC=C(C)C)c3c(=O)c2c1O,4,.,6,58*,-15,37
COc1cc(CNCC(C)C)cc(Br)c1OCC(=O)Nc1ccccc1,17,18*,-15,5,-21,4
O=[N+]([O-])c1ccc(Sc2ncccn2)c([N+](=O)[O-])c1,0,-4,-8,-7,-3,67*
COc1ccc(C(=O)COC(=O)/C=C/c2ccc(S(=O)(=O)Nc3cccc(S(N)(=O)=O)c3)cc2)cc1,5,-3,11,19,10,9
O=[N+]([O-])c1ccc(N2CCN(c3cccc(Cl)c3)CC2)cn1,6,21*,-14,8,0,9
Cc1cc(N2CCN(CC(C)(C)O)C[C@H]2C)ccc1N1CCN(Cc2ccccc2)[C@@H](C)C1,2,.,.,-24,.,.
CC(=O)OCC1OC(n2cc(F)c(=O)[nH]c2=O)C(OC(C)=O)C1OC(C)=O (stereo not drawn),2,.,2,-28,-9,1
COc1cccc(CNC(=O)C2CCCN(C(=O)c3ccc(Cl)cc3)C2)c1 (stereo not drawn),-1,.,-12,-15,-14,2
Cc1ccc(C(C)C)c(OCCNCCc2ccccc2)c1,44*,20,-16,25,-3,3
SMILES,TAAR1 ag,GPR7 antagonist,OX1R antag-1,TAAR1 antagonist,CHO parental Ca,OX1R antag-2
N#Cc1ccc(-c2ccc(OCC(=O)Nc3cccnc3)cc2)cc1,10,10,.,59*,.,.
CC(=O)c1ccccc1NC(=O)COC(=O)/C=C/c1cccs1,6,.,-18,31,-26,18
Cc1cccc(C(=O)c2cnc3ccccc3c2-c2ccccc2)c1,11,3,-33,49*,-19,26
O=C(/C=C/c1ccccc1)NC(=S)NNC(=O)Cc1cccs1,53*,-3,22,2,12,16
Cc1ccc(-c2cc(C(=O)NNC(=O)c3csc(N4CCOCC4)n3)c3ccccc3n2)cc1,14,.,-20,43,-14,8
O=C(NCCN1CCCC1)c1ccc(Br)cc1,8,2,-10,-11,-9,0
CCN(CC(=O)Nc1ccc(NC(C)=O)cc1)C(=O)C1(c2ccc(Cl)cc2)CCC1,5,.,.,11,.,.
CC(C)CC1NC(=O)N(CC(=O)N(C)C2CCCCC2)C1=O (stereo not drawn),6,.,-13,-1,-4,2
CCN1C[C@@H]2[C@@H]3C(=O)N(Cc4ccccc4)C(=O)[C@@H]3[C@](CC)(C1=O)N2C(=O)c1ccc(Cl)cc1,12,.,.,3,.,.
CS(=O)(=O)N1CCc2cc(-c3csc(NC(=O)C(c4ccccc4)c4ccccc4)n3)ccc21,6,0,-4,12,4,1
O=C(Nc1ccccc1)c1ccccc1OS(=O)(=O)c1ccccc1,-1,-8,-18,-1,-4,19
COc1ccc(OCC(=O)Nc2cc(S(=O)(=O)N3CCCC3)ccc2Cl)cc1,39*,.,.,61*,.,.
CC(C)(C)NC(=O)CN(C(=O)CNS(=O)(=O)c1ccccc1)c1ccc2c(c1)OCCO2,0,-1,-23,3,-6,12
COc1ccccc1/C=C/C(=O)NCC(=O)N/N=C/c1ccccc1,38*,9,-27,-27,-17,3
Cc1cccc(N2CCN(C(=O)CSCc3c(C)noc3C)CC2)c1C,.,7,18,.,46*,30
Cc1cc(-c2cc(NC(=O)Cc3c[nH]c4ccccc34)ccc2N(C)c2cccnc2)ccc1F,5,.,.,13,.,.
CC(=O)N1CCN(c2ccc([N+](=O)[O-])c(NCC3CCCO3)c2)CC1 (stereo not drawn),6,4,-9,0,-14,79*
COc1ccc(-n2c(SCC(=O)Nc3ccccc3)nnc2-c2ccc(NS(=O)(=O)c3ccc(C)cc3)cc2)cc1,9,-8,-15,53*,-13,18
C[C@@H]1CCCCO[C@@H](CN(C)C(=O)Nc2ccccc2)[C@@H](C)CN([C@H](C)CO)C(=O)c2cc(NC(=O)NC3CCCCC3)ccc2O1,3,.,.,-8,.,.
CC1CCCN(c2cccc3c2S(=O)(=O)N(Cc2cccc(F)c2)[C@@H](C)[C@H](c2ccccc2)O3)C1 (stereo partly drawn),7,.,.,-26,.,.
O=C(COC(=O)c1ccc(F)c([N+](=O)[O-])c1)NC(=O)NCc1ccccc1,6,.,-1,-3,-3,33*
O=C(c1cnc(N2CCN(c3ncccn3)CC2)c2ccccc12)N1CCN(c2ccccn2)CC1,18,-10,1,61*,-5,9
